Measured values: ChEMBL document CHEMBL1221376, “Identification and optimization of novel 2-(4-oxo-2-aryl-quinazolin-3(4H)-yl)acetamide vasopressin V3 (V1b) receptor antagonists” (Bioorg Med Chem Lett, 2010)

The compounds below were run against Vasopressin V1a receptor (Homo sapiens) (UniProt P37288) (assay: Displacement of [3H]AVP from human vasopressin V1a receptor at 5 uM).
Outline: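 Membrane binding using membranes from CHO cells stably expressing human V1a receptor, with 5 nM [3H]-AVP (final) and test compound in 50 mM Tris–HCl pH 7.4, 5 mM MgCl2, 1 mg/mL BSA and 0.5% DMSO. Incubated 60 min at room temperature, then rapid filtration over polyethylenimine-soaked GF/B filters. Filters washed with ice-cold Tris–HCl, dried 30 min at 55 °C, scintillation counted.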

Vasopressin V1a receptor (Homo sapiens), sequence (P37288 whole entry, looked up): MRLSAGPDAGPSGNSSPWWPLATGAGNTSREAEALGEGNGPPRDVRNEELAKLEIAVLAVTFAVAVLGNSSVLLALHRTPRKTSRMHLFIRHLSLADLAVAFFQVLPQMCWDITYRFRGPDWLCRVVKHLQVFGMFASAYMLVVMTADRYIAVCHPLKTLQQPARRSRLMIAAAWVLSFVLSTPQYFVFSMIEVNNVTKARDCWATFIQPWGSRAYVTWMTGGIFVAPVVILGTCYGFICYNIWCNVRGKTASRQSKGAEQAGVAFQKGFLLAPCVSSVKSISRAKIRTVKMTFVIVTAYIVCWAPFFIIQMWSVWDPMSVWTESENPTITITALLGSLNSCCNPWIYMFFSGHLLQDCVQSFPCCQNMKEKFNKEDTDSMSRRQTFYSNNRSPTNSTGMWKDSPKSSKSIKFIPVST

Row | Structure (SMILES) | inhibition [%]
1 | O=C(Cn1c(-c2ccccc2)nc2ccc(OCCCN3CCOCC3)cc2c1=O)NCC1CC1 | 6

Each compound was assayed against Vasopressin V2 receptor (Homo sapiens, UniProt P30518) (assay: Displacement of [3H]AVP from human vasopressin V2 receptor).
Vasopressin V2 receptor, sequence (P30518 whole entry): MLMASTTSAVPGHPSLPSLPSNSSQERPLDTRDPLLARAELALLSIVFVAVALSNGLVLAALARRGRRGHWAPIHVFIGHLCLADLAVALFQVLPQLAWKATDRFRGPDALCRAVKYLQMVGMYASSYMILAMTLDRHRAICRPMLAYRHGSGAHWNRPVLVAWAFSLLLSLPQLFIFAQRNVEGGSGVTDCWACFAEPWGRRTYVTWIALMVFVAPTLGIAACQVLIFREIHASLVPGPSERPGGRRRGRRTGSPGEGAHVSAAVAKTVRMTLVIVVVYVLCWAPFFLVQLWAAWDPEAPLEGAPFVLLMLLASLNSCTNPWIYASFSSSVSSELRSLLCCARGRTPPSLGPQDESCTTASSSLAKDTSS

Row | Structure (SMILES) | IC50 [µM]
2 | O=C(Cn1c(-c2ccccc2)nc2ccc(OCCCN3CCOCC3)cc2c1=O)NCC1CC1 | > 100

These compounds were tested against T1, Vasopressin V1b receptor (Rattus norvegicus, UniProt P48974) (assay: Displacement of [3H]AVP from rat vasopressin V3 receptor).
T1 sequence (P48974 whole entry): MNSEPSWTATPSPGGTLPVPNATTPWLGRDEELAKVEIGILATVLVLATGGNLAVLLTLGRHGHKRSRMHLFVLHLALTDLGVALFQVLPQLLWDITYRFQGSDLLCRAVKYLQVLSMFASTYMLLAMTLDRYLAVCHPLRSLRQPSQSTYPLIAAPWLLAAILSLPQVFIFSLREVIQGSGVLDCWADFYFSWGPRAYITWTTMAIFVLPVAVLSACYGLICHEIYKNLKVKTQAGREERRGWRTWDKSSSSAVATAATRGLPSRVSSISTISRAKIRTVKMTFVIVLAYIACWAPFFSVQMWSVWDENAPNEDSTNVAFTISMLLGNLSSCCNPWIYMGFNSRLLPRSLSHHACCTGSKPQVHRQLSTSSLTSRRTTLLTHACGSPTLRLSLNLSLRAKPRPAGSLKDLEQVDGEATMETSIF

Row | Structure (SMILES) | IC50 [nM]
3 | O=C(Cn1c(-c2ccccc2)nc2ccc(OCCCN3CCOCC3)cc2c1=O)NCC1CC1 | 210

These compounds were tested against T2, Oxytocin receptor (Homo sapiens, UniProt P30559) (assay: Displacement of [3H]oxytocin from human oxytocin receptor).
T2 sequence (P30559 whole entry): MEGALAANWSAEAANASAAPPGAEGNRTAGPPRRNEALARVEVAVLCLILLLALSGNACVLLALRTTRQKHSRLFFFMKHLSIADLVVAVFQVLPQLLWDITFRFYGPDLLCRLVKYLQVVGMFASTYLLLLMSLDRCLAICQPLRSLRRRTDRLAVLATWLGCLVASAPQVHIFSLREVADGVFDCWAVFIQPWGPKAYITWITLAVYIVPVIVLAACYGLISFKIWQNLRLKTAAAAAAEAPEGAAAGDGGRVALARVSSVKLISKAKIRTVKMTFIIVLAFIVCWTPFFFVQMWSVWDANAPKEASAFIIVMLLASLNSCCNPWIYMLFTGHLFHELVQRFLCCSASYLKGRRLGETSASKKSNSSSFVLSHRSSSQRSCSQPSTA

Row | Structure (SMILES) | IC50 [µM]
4 | O=C(Cn1c(-c2ccccc2)nc2ccc(OCCCN3CCOCC3)cc2c1=O)NCC1CC1 | > 100

What follows are compounds tested against T3, Vasopressin V1b receptor (Homo sapiens, UniProt P47901) (assay: Displacement of [3H]AVP from human vasopresin3 receptor expressed in CHO cells).
T3 sequence (P47901 whole entry): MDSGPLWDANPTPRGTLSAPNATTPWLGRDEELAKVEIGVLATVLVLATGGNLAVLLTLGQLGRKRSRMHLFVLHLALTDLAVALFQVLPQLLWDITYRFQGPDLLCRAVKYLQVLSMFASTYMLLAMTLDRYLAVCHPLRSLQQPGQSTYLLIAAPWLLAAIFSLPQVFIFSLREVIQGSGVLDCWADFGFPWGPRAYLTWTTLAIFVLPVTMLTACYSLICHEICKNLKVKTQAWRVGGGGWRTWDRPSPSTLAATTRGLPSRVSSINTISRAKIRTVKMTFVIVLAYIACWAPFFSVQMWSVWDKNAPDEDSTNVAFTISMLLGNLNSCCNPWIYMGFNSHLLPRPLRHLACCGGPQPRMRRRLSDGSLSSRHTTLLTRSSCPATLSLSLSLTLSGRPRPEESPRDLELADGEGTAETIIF
Type: cell-based
Outline: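 Whole-cell binding on CHO cells stably expressing human V3 (V1b) receptor, grown at 37 °C with 5% CO2. Cells seeded at 30,000 per well, cultured overnight at 37 °C, then washed twice with PBS. Serially diluted compounds plus 5 nM [3H]-AVP (final) in PBS with 10 mM MgCl2, 0.1% BSA and 1% DMSO, 30 min at room temperature. Washed, air dried, scintillation counted.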

Row | Structure (SMILES) | IC50 [µM]
5 | O=C(Cn1c(-c2ccccc2)nc2ccc(O)cc2c1=O)NCC1CC1 | > 100
6 | NCCCCOc1ccc2nc(-c3ccccc3)n(CC(=O)NCC3CC3)c(=O)c2c1 | > 30
7 | CC(C)C[C@H](N)COc1ccc2nc(-c3ccccc3)n(CC(=O)NCC3CC3)c(=O)c2c1 | 2.1
8 | NCCCCCCOc1ccc2nc(-c3ccccc3)n(CC(=O)NCC3CC3)c(=O)c2c1 | > 100
9 | NCCOc1ccc2nc(-c3ccccc3)n(CC(=O)NCC3CC3)c(=O)c2c1 | 4
10 | O=C(Cn1c(-c2ccccc2)nc2ccc(OCCCN3CCCCC3)cc2c1=O)NCC1CC1 | 0.31
11 | CN1CCN(CCOc2ccc3nc(-c4ccccc4)n(CC(=O)NCC4CC4)c(=O)c3c2)CC1 | 22
12 | NCCCOc1ccc2nc(-c3ccccc3)n(CC(=O)NCC3CC3)c(=O)c2c1 | 3.6
13 | CN1CCN(CCCOc2ccc3nc(-c4ccccc4)n(CC(=O)NCC4CC4)c(=O)c3c2)CC1 | 1.7
14 | CCN(CC)CCCOc1ccc2nc(-c3ccccc3)n(CC(=O)NCC3CC3)c(=O)c2c1 | 3.8
15 | CC(C)C[C@@H](COc1ccc2nc(-c3ccccc3)n(CC(=O)NCC3CC3)c(=O)c2c1)NC(=O)CN | 5.1
16 | NCCCCCOc1ccc2nc(-c3ccccc3)n(CC(=O)NCC3CC3)c(=O)c2c1 | > 30
17 | CN1CCN(CCCCOc2ccc3nc(-c4ccccc4)n(CC(=O)NCC4CC4)c(=O)c3c2)CC1 | 4.8
18 | NCC(=O)NCCOc1ccc2nc(-c3ccccc3)n(CC(=O)NCC3CC3)c(=O)c2c1 | 30.5
19 | COC1CCN(CCCOc2ccc3nc(-c4ccccc4)n(CC(=O)NCC4CC4)c(=O)c3c2)CC1 | 0.71
20 | O=C(CCc1ccc(O)cc1)NCCOc1ccc2nc(-c3ccccc3)n(CC(=O)NCC3CC3)c(=O)c2c1 | > 100
21 | O=C(Cn1c(-c2ccccc2)nc2ccc(OCCCN3CCCCCC3)cc2c1=O)NCC1CC1 | 0.34
22 | O=C(Cn1c(-c2ccccc2)nc2ccc(OCCCN3CCOCC3)cc2c1=O)NCC1CC1 | 0.12
23 | O=C(Cn1c(-c2ccccc2)nc2ccc(OCCCN3CCC(O)CC3)cc2c1=O)NCC1CC1 | 1.1
24 | O=C(Cn1c(-c2ccccc2)nc2ccc(OCCCN3CCNCC3)cc2c1=O)NCC1CC1 | 25.8
25 | CNCCCOc1ccc2nc(-c3ccccc3)n(CC(=O)NCC3CC3)c(=O)c2c1 | 7.6
26 | O=C(Cn1c(-c2ccccc2)nc2ccc(OCCCN3CCCC3)cc2c1=O)NCC1CC1 | 1.8
27 | CC(C)C[C@@H](COc1ccc2nc(-c3ccccc3)n(CC(=O)NCC3CC3)c(=O)c2c1)NC(=O)[C@@H](N)Cc1ccc(O)cc1 | 0.2
